Compound activity from PubChem BioAssay.
Hits are enriched below; roughly 1.6% of the tested compounds scored in any of these assays.
ADAM17 inh = ADAM17 inhibition, QFRET primary screen; P78536; recombinant ADAM17, EDANS/DABCYL FRET peptide cleavage; inhibition, % at 6.95 µM; hit rate 0.83% among 370,000; AID 720648;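 active = inhibition above the mean of compounds lying between control limits plus 3 SD, set per campaign, cut at about 8.5% in these data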
ADAM10 inh = inhibitors of human ADAM10; O14672; recombinant ADAM10, EDANS/DABCYL FRET peptide cleavage, 3 h; inhibition, % at 7 µM; hit rate 0.62% among 370,000;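 active = inhibition above a per-campaign cutoff equal to the mean of compounds falling between control-based bounds plus 3 SD, cut at about 20% in these data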
DDE Tn7 FP inh = inhibitors of Tn7 peptide binding to human fibrin DD(E). inhibition, % at 8.3 µM. AID 720508. hit rate 0.13% among 370,000. FP displacement of FITC-Tn7 peptide from fibrin DD(E); 0% = median of compound wells per plate;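 active = inhibition above the mean of compounds falling within the control limits plus 3 SD of them, cut at about 14% in these data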
Target sequence (P02675 whole entry, looked up): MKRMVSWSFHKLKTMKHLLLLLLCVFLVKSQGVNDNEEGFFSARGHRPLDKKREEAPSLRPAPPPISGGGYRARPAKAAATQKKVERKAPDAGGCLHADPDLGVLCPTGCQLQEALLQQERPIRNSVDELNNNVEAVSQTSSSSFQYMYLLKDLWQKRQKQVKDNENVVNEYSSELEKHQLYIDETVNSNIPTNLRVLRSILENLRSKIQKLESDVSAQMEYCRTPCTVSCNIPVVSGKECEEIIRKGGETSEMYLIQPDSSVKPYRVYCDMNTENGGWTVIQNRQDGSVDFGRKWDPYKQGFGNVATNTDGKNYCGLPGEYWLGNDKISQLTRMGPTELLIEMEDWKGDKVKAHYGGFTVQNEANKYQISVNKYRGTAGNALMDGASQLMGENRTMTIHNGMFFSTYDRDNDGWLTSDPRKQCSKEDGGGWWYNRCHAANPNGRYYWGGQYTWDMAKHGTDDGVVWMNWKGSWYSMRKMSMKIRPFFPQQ
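assay system = human clot-derived fibrin DD(E) complex | quantity = Fibrin-DD(E) at 2 µM final | timing = 10 min preincubation, 3 h with tracer, room temperature | signal = fluorescence polarization | measure = percent inhibition | benchmarks = high control wells with 10 µM unlabelled Aha-Tn7 peptide (full inhibition) | replicates = singlicate testing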
MT1-MMP act inh = MT1-MMP (human) activation inhibition. P50281. hit rate 0.061% among 360,000. GFP/RFP ratio change, % at 20 µM. HT1080 RFP-PRO-GFP cells, GFP/RFP ratio fluorescence, overnight; percent of plate control window, DMSO zero;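 active = GFP/RFP ratio change of at least 30% with cell ATP level not reduced by more than half and red fluorescence within 50% of control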
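Assay system – RFP-PRO-GFP reporter HT1080 cells · Compound dosing – single dose of 20 µM compound, 1% DMSO final · Incubation – overnight compound exposure at 37 °C · Measure – GFP/RFP fluorescence ratio · Benchmarks – DMSO wells and RFP-L50D-GFP cells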
Tn6 DDE FP = DD(E)-Tn6 binding inhibition, primary FP screen | hit rate 0.21% among 370,000 | AID 720509 | inhibition, % at 8.3 µM | Fibrin DD(E) TRITC-Tn6 fluorescence polarization displacement;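 active = inhibition above a per-campaign cutoff: mean of compounds within control limits plus 3 SD, cut at about 15% in these data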
ADAM10 confirm = confirmation of inhibitors of human ADAM10; ADAM10 QFRET peptide cleavage, EDANS fluorescence; shares compounds with ADAM10 inh; hit rate 1% among 2,100; inhibition, % at 6.95 µM;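 active = inhibition above about 20% chosen separately for each screening run, limit read from the data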
ADAM17 ctr = counter-screen for ADAM10 exosite inhibitors: inhibitors of human ADAM17 | inhibition, % at 6.95 µM | hit rate 0.5% among 2,100 | ADAM17 QFRET peptide cleavage, EDANS fluorescence | AID 743214 | shares compounds with ADAM10 inh;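 active = mean triplicate inhibition above the solvent-only control wells' mean plus 3 SD, cut at about 12% in these data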
ADAM10 counter = counter-screen for ADAM17 exosite inhibitors: inhibitors of human ADAM10. shares compounds with ADAM17 inh. recombinant ADAM10, EDANS/DABCYL FRET peptide cleavage, 3 h. inhibition, % at 6.95 µM. hit rate 47% among 2,900. AID 743256;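 active = mean inhibition over the triplicate runs exceeds the activity threshold set in the earlier primary screen, cut at about 20% in these data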
ADAM17 confirm = human ADAM17 inhibition, confirmation. recombinant ADAM17, EDANS/DABCYL QFRET peptide cleavage. inhibition, % at 6.95 µM. hit rate 65% among 2,900. shares compounds with ADAM17 inh;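 active = mean inhibition across replicates above the hit cutoff set in the primary screen, cut at about 8.5% in these data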
Of the large screens only hits and unclear results are named; the others gave an inactive call (follow-up assays come after a bar, where shown).

CCn1cc(Cl)c(C(=O)N2N=C(c3ccc4ccccc4c3)CC2c2ccccc2O)n1 (configuration not stated)	none
CCN(c1ccc(NC(=O)COC(=O)/C=C/c2cccs2)cc1)C(C)C	ADAM17 inh 17, ADAM10 inh 34 | ADAM10 confirm inactive | ADAM17 ctr inactive | ADAM10 counter 33 | ADAM17 confirm 18
CCCN(CCC)Cc1cc(=O)oc2ccccc12	none (no result: MT1-MMP act inh)
N#CCC(CNc1ncc(C(F)(F)F)cc1Cl)OC(=O)c1c(F)cccc1F (configuration not stated)	none
CCOC(=O)C1=CCN(S(=O)(=O)c2ccccc2Br)C1c1ccc(Cl)c(Cl)c1 (configuration not stated)	none
C=CC[C@@H](CC(=O)N(CCO)Cc1ccccc1)C(=O)N[C@H](COC(=O)[C@@H](CC=C)CC(=O)OC(C)(C)C)Cc1c[nH]c2ccccc12	ADAM17 inh 14, ADAM10 inh 25 | ADAM10 confirm inactive | ADAM17 ctr inactive | ADAM10 counter 33 | ADAM17 confirm 16
CN(C)c1ccc(NS(=O)(=O)c2cccc(Cl)c2)cc1	none
CCCN1C(=O)c2[nH]nc(-c3cc(Cl)c(C)cc3O)c2C1c1ccc(O)c(OC)c1 (configuration not stated)	ADAM17 inh 12, ADAM10 inh 21 | ADAM10 confirm inactive | ADAM17 ctr inactive | ADAM10 counter 34 | ADAM17 confirm 19
O=C(N/N=C\c1ccc(Cl)cc1)c1sccc1-n1cccc1	none
CCC(C)N(c1nc(C)nc2c1nnn2Cc1ccccc1)C(C)CC (configuration not stated)	none (no result: MT1-MMP act inh)
CCOc1ccc(S(=O)(=O)N(CC(=O)Nc2cc(C)on2)Cc2ccccc2Cl)cc1	ADAM17 inh 16, ADAM10 inh 29 | ADAM10 confirm inactive | ADAM17 ctr inactive | ADAM10 counter inactive | ADAM17 confirm inactive
CC(=O)c1ccc(-n2c(-c3cc(-c4ccsc4)n[nH]3)n[nH]c2=S)cc1	none
COC(=O)Nc1ccc(S(=O)(=O)N2CCC(Cc3ccccc3)CC2)cc1	ADAM17 inh 11, ADAM10 inh 20 | ADAM10 confirm inactive | ADAM17 ctr inactive | ADAM10 counter 35 | ADAM17 confirm 14
Cc1nc(-c2c(C(F)(F)F)noc2-c2ccc(O)cc2O)cs1	none
CN(C)c1ccc(NS(=O)(=O)c2ccc(Cl)cc2)cc1	ADAM17 inh 13, ADAM10 inh 34 | ADAM10 confirm inactive | ADAM17 ctr inactive | ADAM10 counter inactive | ADAM17 confirm inactive
NC(=O)C1=C[C@H](C2CCCCC2)C[C@H](OCc2ccc(CO)cc2)O1	ADAM17 inh 8.9, ADAM10 inh 20 | ADAM10 confirm inactive | ADAM17 ctr inactive | ADAM10 counter inactive | ADAM17 confirm inactive
COc1cccc(C(CC2=CCCCC2)NC(=O)C(F)(F)F)c1 (configuration not stated)	none (no result: MT1-MMP act inh)
C[C@H](O)[C@@H]1CN2CCc3c([nH]c4cccc(-c5ccccc5)c34)[C@@H]2C[C@@H]1N(C)C(=O)C1CCCCC1	none (no result: MT1-MMP act inh)
